Compound activity as filed in PubChem BioAssay.
Only a sample is shown.
HKDC1 activator = HKDC1 hexokinase activators, primary screen, biochemical, fluorescence, uHTS; Q2TB90; recombinant HKDC1, G6PDH/diaphorase resazurin fluorescence; active compounds read low; activity change, negative = activation, % at 20 µM; actives 0.056% (n = 340,000); AID 493187, 2011;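 active means activation of 40% or more at 20 µM, a change of -40% or lower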
Target sequence (Q2TB90 whole entry, looked up): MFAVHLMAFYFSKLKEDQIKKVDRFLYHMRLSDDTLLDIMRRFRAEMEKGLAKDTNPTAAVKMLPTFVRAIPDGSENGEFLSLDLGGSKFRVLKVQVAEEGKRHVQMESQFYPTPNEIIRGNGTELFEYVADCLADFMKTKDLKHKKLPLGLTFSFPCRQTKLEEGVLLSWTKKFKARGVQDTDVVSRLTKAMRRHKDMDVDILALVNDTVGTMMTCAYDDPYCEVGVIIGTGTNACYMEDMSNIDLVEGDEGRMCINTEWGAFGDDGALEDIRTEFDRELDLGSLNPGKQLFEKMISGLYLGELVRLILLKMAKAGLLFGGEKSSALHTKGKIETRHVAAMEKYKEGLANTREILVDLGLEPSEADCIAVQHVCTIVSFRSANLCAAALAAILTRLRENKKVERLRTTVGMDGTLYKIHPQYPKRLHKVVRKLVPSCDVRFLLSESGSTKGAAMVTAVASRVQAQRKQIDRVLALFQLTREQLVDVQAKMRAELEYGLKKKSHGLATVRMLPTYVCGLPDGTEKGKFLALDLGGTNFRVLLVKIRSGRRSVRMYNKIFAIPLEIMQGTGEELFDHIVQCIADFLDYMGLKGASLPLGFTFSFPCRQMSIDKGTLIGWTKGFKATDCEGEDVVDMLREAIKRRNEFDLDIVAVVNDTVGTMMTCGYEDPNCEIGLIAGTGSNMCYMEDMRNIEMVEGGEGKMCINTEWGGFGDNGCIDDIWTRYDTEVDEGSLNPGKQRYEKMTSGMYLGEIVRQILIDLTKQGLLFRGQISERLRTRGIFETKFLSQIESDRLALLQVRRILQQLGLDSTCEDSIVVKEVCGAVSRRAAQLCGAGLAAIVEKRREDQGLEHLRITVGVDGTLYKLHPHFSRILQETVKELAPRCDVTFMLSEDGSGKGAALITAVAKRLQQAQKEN
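Signal: coupled resazurin-to-resorufin fluorescence, Ex 525/Em 613 nm. Test system: in-house human HKDC1 enzyme, G6PDH and diaphorase coupling enzymes. Quantity: HKDC1 5 µg/mL. Timing: 90 min reaction at room temperature, dark.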
Numbers without * were called inactive.

SMILES | HKDC1 activator
O=c1c2ccccc2[se]n1-c1ccccc1 | -115.9*
Cc1ccc(OP2(=O)Nc3cc(C)c(C)cc3S2)cc1 (configuration not stated) | -40.7*
Cc1ccc2c(C)c3ccc4ccccc4c3c[n+]2c1 | -52.8*
N#CC(C#N)=Cc1ccc(C=C(C#N)C#N)cc1 | 37.6
Nc1cnn(-c2ccccc2)c(=O)c1Cl | 44.7
NC(=O)c1ccc(N=Cc2c(O)n(Cc3ccco3)c(=O)[nH]c2=O)cc1 | 36.2
N#CC1=C(N)Oc2c(c(=O)sc3ccccc23)C1c1ccncc1 (configuration not stated) | -57.7*
O=c1[nH]c(O)c(/C=C2/C=CC(c3cc(Cl)ccc3Cl)=N2)c(=O)[nH]1 | 40.4
COc1cc2c(cc1OC)-c1c(OC)c(OC)c(OC)c3ccnc(c13)C2=O | 49.5
Cn1c(=O)c2c(nc(N/N=C/c3c(O)n(C4CCCCC4)c(=S)[nH]c3=O)n2C)n(C)c1=O | -46.3*
Cc1cc(/C=C2\C(=O)NC(=O)N(c3ccc(Cl)cc3)C2=O)c(C)n1-c1sc2c(c1C#N)CCCC2 | 68.9
COc1ccc(/C=C2\C(=O)NC(=S)N(C)C2=O)cc1C | 36.4
CCOC(=O)c1c(-n2c(C)cc(/C=C3\C(=O)NC(=O)N(C)C3=O)c2C)sc2c1CCCC2 | 51.2
O=C1CC=C2C3CC4N(CCC45c4cc(O)c(O)cc4N1C25)CC3=CCBr (configuration not stated) | 44.6
O=C1NC(=S)N(c2ccc(F)cc2)C(=O)/C1=C\c1ccoc1 | 50.9
Cn1ncnc2c(=O)n(C)c(=O)nc1-2 | 69.0
CC[C@H](C)/C=C(C)/C=C/C1=CC2=C(Cl)C(=O)[C@@](C)(OC(C)=O)C(=O)C2=CO1 | 62.8
O=C(O)CC1OCC=C2CN3CCC45C6=CC(=O)C(=O)C([N+](=O)[O-])=C6NC4C1C2CC35 (configuration not stated) | 42.5
COC(=O)C1=C(C(=O)OC)SC2(S1)C(C(=O)OC)=C(C(=O)OC)Sc1c2ssc1=O | -108.7*
